The source of these data is ChEMBL document CHEMBL1123603, “Synthesis of angiotensin II antagonists with variations in position 5” (J Med Chem, 1987).

Square brackets hold non-standard residues; d marks the D form. Peptide text beside a SMILES is read from it. * marks the point of attachment. Gly(cPent) = N[C@H](C(=O)O)C1CCCC1; Chg = N[C@H](C(=O)O)C1CCCCC1; Lac = C[C@H](O)C(=O)O; Glycolyl = O=C(CO)*; Sar = CNCC(=O)O

The test system of test [1] is Rattus norvegicus. The test can be described thus: Tested in vivo on the angiotensin II induced rise of blood pressure after intravenous administration of 5 ug/kg in conscious rats. It counts as functional. A digest of the protocol: (§1)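 Conscious, free-moving rats, carotid artery linked to a pressure transducer 24 h after surgery. One analogue per rat, in 0.9% NaCl with 5 g/L BSA, given as a 10-s iv bolus into the jugular vein. Doses 1.25–20 μg/kg in random order, one every 20 min. Maximal blood pressure rise recorded; 6 rats; ANOVA with Dunnett's test.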

Test [2] has as its target Angiotensin II receptor (Oryctolagus cuniculus). The test can be described thus: Antagonistic effect against Angiotensin II receptor in rabbit aortic strip.
Test [3] concerns Rattus norvegicus. The test can be described thus: Tested in vivo on the angiotensin II induced rise of blood pressure after intravenous administration of 2.5 ug/kg in conscious rats. It counts as functional. In outline: as §1
In test [4] the test system is Rattus norvegicus. The test can be described thus: Tested in vivo on the angiotensin II induced rise of blood pressure after intravenous administration of 10 ug/kg in conscious rats. The format is functional. A digest of the protocol: as §1
Test [5] has as its target T1, Angiotensin II receptor (Rattus norvegicus, UniProt P29089+P25095+P35351).
T1 sequence (P29089 whole entry): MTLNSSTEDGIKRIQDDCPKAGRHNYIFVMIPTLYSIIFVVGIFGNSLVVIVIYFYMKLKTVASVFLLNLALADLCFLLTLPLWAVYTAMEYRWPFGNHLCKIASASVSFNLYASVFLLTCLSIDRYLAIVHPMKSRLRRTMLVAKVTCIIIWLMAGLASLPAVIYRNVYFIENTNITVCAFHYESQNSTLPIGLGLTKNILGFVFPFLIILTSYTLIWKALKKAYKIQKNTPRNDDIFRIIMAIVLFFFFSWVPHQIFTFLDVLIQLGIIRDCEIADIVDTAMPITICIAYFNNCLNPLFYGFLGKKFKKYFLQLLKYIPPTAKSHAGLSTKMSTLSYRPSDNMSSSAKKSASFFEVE
T1 sequence (P25095 whole entry): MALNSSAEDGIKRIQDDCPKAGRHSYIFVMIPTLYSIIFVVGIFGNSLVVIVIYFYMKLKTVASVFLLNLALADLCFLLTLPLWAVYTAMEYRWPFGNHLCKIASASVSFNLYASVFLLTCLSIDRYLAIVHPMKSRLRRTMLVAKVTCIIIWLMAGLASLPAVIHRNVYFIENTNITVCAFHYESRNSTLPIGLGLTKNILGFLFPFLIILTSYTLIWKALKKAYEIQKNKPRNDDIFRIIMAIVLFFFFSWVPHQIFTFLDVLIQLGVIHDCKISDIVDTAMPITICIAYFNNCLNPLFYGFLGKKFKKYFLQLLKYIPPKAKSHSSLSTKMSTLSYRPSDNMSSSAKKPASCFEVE
T1 sequence (P35351 whole entry): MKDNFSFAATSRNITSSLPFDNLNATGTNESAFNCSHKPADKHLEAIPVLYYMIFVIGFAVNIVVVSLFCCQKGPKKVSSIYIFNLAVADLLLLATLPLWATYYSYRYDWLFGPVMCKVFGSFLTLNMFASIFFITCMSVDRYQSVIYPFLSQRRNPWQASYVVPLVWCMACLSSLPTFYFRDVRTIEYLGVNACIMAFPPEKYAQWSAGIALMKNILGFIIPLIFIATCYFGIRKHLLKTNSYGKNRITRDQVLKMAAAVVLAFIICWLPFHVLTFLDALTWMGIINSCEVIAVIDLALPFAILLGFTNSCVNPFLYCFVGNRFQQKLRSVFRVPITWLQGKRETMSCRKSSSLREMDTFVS
The test can be described thus: Antagonistic effect against Angiotensin II receptor in zona glomerulosa. It counts as functional. A digest of the protocol:
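Dispersed zona glomerulosa cells from male CFY rats, 250–300 g. Capsules digested with collagenase 2 mg/mL and DNase 0.1 mg/mL, 2 × 25 min at 37 °C. Cells 3.0–3.5 × 10⁶/mL in Krebs–Ringer glucose buffer, 5 g/L albumin. Antagonists 2 × 10⁻¹²–2 × 10⁻⁶ M, alone or with 2 × 10⁻⁸ M AII, duplicate or triplicate. Aldosterone by RIA after CHCl3 extraction; pA2 values.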

The test system of test [6] is Rattus norvegicus. The test can be described thus: Tested in vivo on the angiotensin II induced rise of blood pressure after intravenous administration of 20 ug/kg in conscious rats. The format is functional. In outline:
as §1

The test system of test [7] is Rattus norvegicus. Kind of test: Tested in vivo on the angiotensin II induced rise of blood pressure after intravenous administration of 1.25 ug/kg in conscious rats. It counts as functional. A digest of the protocol: as §1

As a reminder, the pA2 is the negative logarithm of the molar antagonist concentration that doubles the agonist concentration needed for the same response. High values mean higher antagonist potency, low ones lower antagonist potency. Consider `CC[C@H](C)[C@H](NC(=O)[C@H](Cc1ccc(O)cc1)NC(=O)[C@@H](NC(=O)[C@H](CCCN=C(N)N)NC(=O)[C@H](C)O)C(C)C)C(=O)N[C@@H](Cc1c[nH]cn1)C(=O)N1CCC[C@H]1C(=O)O[C@@H](C)C(=O)O`, for which the Blood pressure was 11.7 mmHg in test [1]; 5.8 mmHg in test [3]; 10 mmHg in test [4]; 16.7 mmHg in test [6]; 4.2 mmHg in test [7]. The pA2 was determined as 9.5 in test [2] and 7.999 in test [5].
With `CNCC(=O)N[C@@H](CCCN=C(N)N)C(=O)N[C@H](C(=O)N[C@@H](Cc1ccc(O)cc1)C(=O)N[C@H](C(=O)N[C@@H](Cc1c[nH]cn1)C(=O)N1CCC[C@H]1C(=O)N[C@@H](C)C(=O)O)C1CCCC1)C(C)C`, the Blood pressure in test [1] is 10 mmHg; in test [3], 10 mmHg; in test [4], 17.5 mmHg; in test [6], 14.2 mmHg; in test [7] it was 5.8 mmHg. The pA2 in test [2] turned out to be 9.42; in test [5], 9.933.
As for `CNCC(=O)N[C@@H](CCCN=C(N)N)C(=O)N[C@H](C(=O)N[C@@H](Cc1ccc(O)cc1)C(=O)N[C@H](C(=O)N[C@@H](Cc1c[nH]cn1)C(=O)N1CCC[C@H]1C(=O)N[C@@H](C)C(=O)O)C1CCCCC1)C(C)C`, the Blood pressure is given as 16.9 mmHg in test [1], 17.9 mmHg in test [3], 16.4 mmHg in test [4] and 10.29 mmHg in test [7]. Moreover, the pA2 was determined as 11.18 in test [2] and 9.981 in test [5].
For the compound `CC(C)[C@H](NC(=O)[C@H](CCCN=C(N)N)NC(=O)CO)C(=O)N[C@@H](Cc1ccc(O)cc1)C(=O)N[C@H](C(=O)N[C@@H](Cc1c[nH]cn1)C(=O)N1CCC[C@H]1C(=O)O[C@@H](C)C(=O)O)C1CCCCC1` (Glycolyl-RVY[Chg]HP[Lac]-OH), the Blood pressure in test [1] was 17.5 mmHg; in test [3] it was 7.5 mmHg; in test [4] it was 14.1 mmHg; in test [6], 15.8 mmHg; in test [7], 6.7 mmHg. Further, the pA2 in test [2] is listed as 9.53; in test [5] it was 8.614.
`CC(C)[C@H](NC(=O)[C@H](CCCN=C(N)N)NC(=O)[C@H](C)O)C(=O)N[C@@H](Cc1ccc(O)cc1)C(=O)N[C@H](C(=O)N[C@@H](Cc1c[nH]cn1)C(=O)N1CCC[C@H]1C(=O)O[C@@H](C)C(=O)O)C1CCCC1` (H-[Lac]RVY[Gly(cPent)]HP[Lac]-OH): the Blood pressure in test [1] was determined as 5 mmHg; in test [3], 5 mmHg; in test [4] it was 10 mmHg; in test [6], 15 mmHg; in test [7], 5.8 mmHg. Also, the pA2 in test [2] was 8.52; in test [5], 8.392.
With `CNCC(=O)N[C@@H](CCCN=C(N)N)C(=O)N[C@H](C(=O)N[C@@H](Cc1ccc(O)cc1)C(=O)N[C@H](C(=O)N[C@@H](Cc1c[nH]cn1)C(=O)N1CCC[C@H]1C(=O)O[C@@H](C)C(=O)O)C1CCCCC1)C(C)C` (H-[Sar]RVY[Chg]HP[Lac]-OH), the Blood pressure worked out at 12.1 mmHg in test [1]; 5.7 mmHg in test [3]; 8.6 mmHg in test [4]; 8.3 mmHg in test [6]; 3.6 mmHg in test [7]. The results for the pA2 in test [2] and in test [5] were 11.29 and 10.39, respectively.
As for `CNCC(=O)N[C@@H](CCCN=C(N)N)C(=O)N[C@H](C(=O)N[C@@H](Cc1ccc(O)cc1)C(=O)N[C@H](C(=O)N[C@@H](Cc1c[nH]cn1)C(=O)N1CCC[C@H]1C(=O)O[C@@H](C)C(=O)O)C1CCCC1)C(C)C` (H-[Sar]RVY[Gly(cPent)]HP[Lac]-OH), the Blood pressure came to 9.2 mmHg in test [1]; 10 mmHg in test [3]; 11.7 mmHg in test [4]; 11.7 mmHg in test [6]; 5 mmHg in test [7]. Also, the results for the pA2 in test [2] and in test [5] were 11.09 and 9.649, respectively.
Regarding `CNCC(=O)N[C@@H](CCCNC(=N)N)C(=O)N[C@H](C(=O)N[C@@H](Cc1ccc(O)cc1)C(=O)N[C@H](C(=O)N[C@@H](Cc1cnc[nH]1)C(=O)N1CCC[C@H]1C(=O)N[C@@H](C)C(=O)O)C(C)C)C(C)C` [SARALASIN], the Blood pressure was found to be 12.1 mmHg in test [1]; 9.3 mmHg in test [3]; 15 mmHg in test [4]; 20 mmHg in test [6]; 7.9 mmHg in test [7].
